Test [1] has as its system HeLa. As to the kind of experiment: Inhibition of CCCP-induced ubiquitin phosphorylation at serine 65 residue in human HeLa cells transfected with YFP-Parkin at 50 uM preincubated for 24 hrs followed by CCCP stimulation and measured after 1 hr hr by Hoechst 33258 staining based immunofluorescence analysis. In kind it is cell-based. As to conditions: time 25.0 hrs. In a few lines: (§1)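 YFP-Parkin HeLa cells were pretreated with 50 μM compound for 24 h, then given 10 μM CCCP or niclosamide for 1 h. Cells were fixed in chilled 4% PFA, permeabilised with 0.1% Triton, blocked in BSA, then immunostained overnight at 4 °C for pSer65-Ub and TOM20 with Hoechst. YFP-Parkin was imaged by confocal microscopy (40× oil). pUb mitochondrial localisation was quantified from images.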

Test [2] concerns HeLa. As to the kind of experiment: Inhibition of ubiquitin phosphorylation in CCCP stimulated human HeLa cells overexpressing Parkin assessed as reduction in CCCP-induced ubiquitin phosphorylation at serine 65 at 50 uM preincubated for 24 hrs followed by CCCP stimulation for 3 hr by Western blot analysis. In kind it is cell-based. As to conditions: time 27.0 hrs. In outline: (§2)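 Parkin-transfected HeLa cells received 50 μM compound for 24 h. They were then either lysed directly or given 10 μM CCCP for 3 h before lysis. Lysates were immunoblotted for Ser65-phosphorylated ubiquitin, OPA1 cleavage and GAPDH. Untreated transfected and untransfected cells served as references.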

Test [3] concerns HeLa. As to the kind of experiment: Induction of mitochondrial membrane depolarization in human HeLa cells overexpressing Parkin assessed as inhibition of CCCP-induced OPA1 cleavage at 50 uM preincubated for 24 hrs followed by CCCP stimulation and measured after 3 hrs by Western blot analysis. In kind it is functional, cell-based. Particulars: time 27.0 hrs. In a few lines:
as §2

Test [4] deals with T1, Serine/threonine-protein kinase Pink1, mitochondrial (Tribolium castaneum) (UniProt D6WMX4).
T1 sequence (whole entry): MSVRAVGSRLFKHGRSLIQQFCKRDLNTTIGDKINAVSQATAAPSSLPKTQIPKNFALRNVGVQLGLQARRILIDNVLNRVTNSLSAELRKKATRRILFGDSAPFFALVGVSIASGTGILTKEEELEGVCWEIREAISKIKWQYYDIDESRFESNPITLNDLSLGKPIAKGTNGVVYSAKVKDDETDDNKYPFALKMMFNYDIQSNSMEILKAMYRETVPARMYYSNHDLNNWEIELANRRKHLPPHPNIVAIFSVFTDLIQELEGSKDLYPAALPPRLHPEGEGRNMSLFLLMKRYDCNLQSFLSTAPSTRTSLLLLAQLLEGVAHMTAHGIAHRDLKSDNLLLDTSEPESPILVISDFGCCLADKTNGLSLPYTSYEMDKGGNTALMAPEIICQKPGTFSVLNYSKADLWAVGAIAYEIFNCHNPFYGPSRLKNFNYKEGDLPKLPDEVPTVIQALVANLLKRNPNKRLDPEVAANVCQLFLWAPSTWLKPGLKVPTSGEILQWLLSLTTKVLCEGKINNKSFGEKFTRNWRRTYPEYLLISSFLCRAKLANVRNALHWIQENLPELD
As to the kind of experiment: Inhibition of recombinant Tribolium castaneum PINK1 using human ubiquitin as substrate assessed as substrate phosphorylation upto 100 uM.

For test [5], the system named is HeLa. Briefly: Inhibition of niclosamide-induced ubiquitin phosphorylation at serine 65 residue in human HeLa cells transfected with YFP-Parkin at 50 uM preincubated for 24 hrs followed by niclosamide stimulation and measured after 1 hr hr by Western blot analysis. In kind it is cell-based. As to conditions: time 25.0 hrs. In a few lines: (§3)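 YFP-Parkin-transfected HeLa cells were pretreated with 50 μM compound (24 h per legend, 23 h per methods), then given 10 μM CCCP or niclosamide for 1 h. Lysis used AP buffer (Tris pH 7.5, IGEPAL, protease/phosphatase inhibitors). Blots were on PVDF, milk-blocked, primary antibody overnight at 4 °C, HRP detection; probed for pUb, LC3B-I/-II and α-tubulin.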

Test [6] deals with Serine/threonine-protein kinase PINK1, mitochondrial (Homo sapiens) (UniProt Q9BXM7). Briefly: Activation of human PINK1 in human HeLa cells overexpressing Parkin assessed as phosphorylation of ubiquitin at serine 65 at 50 uM and measured after 24 hr by Western blot analysis. In kind it is cell-based. In a few lines:
as §2

The test system of test [7] is HeLa. Briefly: Inhibition of niclosamide-induced ubiquitin phosphorylation at serine 65 residue in human HeLa cells transfected with YFP-Parkin at 50 uM preincubated for 24 hrs followed by niclosamide stimulation and measured after 1 hr hr by Hoechst 33258 staining based immunofluorescence analysis. As to conditions: time 25.0 hrs. In kind it is cell-based. In a few lines: as §1

Test [8] deals with HeLa. As to the kind of experiment: Induction of mitophagy in human HeLa cells transfected with YFP-Parkin assessed as effect on mitochondrial fragmentation at 50 uM incubated for 24 hrs by Hoechst 33258 staining based immunofluorescence analysis. In kind it is functional, cell-based. In a few lines: (§4)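 YFP-Parkin-transfected HeLa cells were left untreated or exposed to 50 μM compound alone for 24 h. Cells were PFA-fixed, Triton-permeabilised and immunostained for pSer65-Ub and TOM20 with Hoechst. Confocal imaging assessed mitochondrial fragmentation, YFP-Parkin localisation and ubiquitin phosphorylation.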

Test [9] has as its system HeLa. Briefly: Induction of mitochondrial membrane depolarization in human HeLa cells transfected with YFP-Parkin assessed as prevention of CCCP induced mitochondrial membrane potential loss at 50 uM preincubated for 24 hrs followed by CCCP stimulation and measured after 1 hr by Hoechst 33258 staining based immunofluorescence analysis. In kind it is functional, cell-based. As to conditions: time 25.0 hrs. In outline:
(§5)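 Mitochondrial membrane potential was read in YFP-Parkin HeLa cells pretreated with 50 μM compound for 24 h, then given 10 μM niclosamide or CCCP for 1 h. Medium was replaced with 5 nM TMRM plus Hoechst for 30 min at 37 °C in the dark. After a PBS wash, live cells were imaged by confocal microscopy at 37 °C, 5% CO2.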

For test [10], the system named is HeLa. As to the kind of experiment: Induction of mitochondrial membrane depolarization in human HeLa cells overexpressing Parkin assessed as inhibition of niclosamide-induced OPA1 cleavage at 50 uM preincubated for 24 hrs followed by niclosamide stimulation and measured after 3 hrs by Western blot analysis. In kind it is functional, cell-based. Particulars: time 27.0 hrs.

The subject of test [11] is HeLa. As to the kind of experiment: Induction of mitophagy in human HeLa cells transfected with YFP-Parkin assessed as effect on Parkin localization at 50 uM incubated for 24 hrs by Hoechst 33258 staining based immunofluorescence analysis. In kind it is functional, cell-based. In outline: as §4
The subject of test [12] is HeLa. Briefly: Induction of mitophagy in YFP-Parkin-transfected human HeLa cells assessed as effect on ubiquitin phosphorylation at 50 uM incubated for 24 hrs by Hoechst 33258 staining based immunofluorescence analysis. In kind it is functional, cell-based. In a few lines: as §4
The test system of test [13] is MEF. Briefly: Induction of mitophagy in PINK1 knockout mouse immortalized MEF cells overexpressing HA-tagged Parkin assessed as increase in mitophagy at 5 uM incubated for 16 hrs by flow cytometry analysis. In kind it is functional, cell-based. In outline:
(§6)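 Immortalised MEFs from PINK1 WT or KO mito-QC littermate embryos, overexpressing HA-Parkin, were treated for 16 h. Cells were trypsinised, fixed in 3.7% formaldehyde/200 mM HEPES pH 7.0 and analysed by flow cytometry (≥2 × 10^4 cells). Living cells were gated on scatter, and the untreated-condition gate was applied to all conditions. Percent cells undergoing mitophagy was taken from the GFP/mCherry ratio; n = 3, two-way ANOVA with Sidak test.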

Test [14] relates to HeLa. As to the kind of experiment: Induction of mitochondrial membrane depolarization in human HeLa cells transfected with YFP-Parkin assessed as prevention of niclosamide induced mitochondrial membrane potential loss at 50 uM preincubated for 24 hrs followed by niclosamide stimulation and measured after 1 hr by Hoechst 33258 staining based immunofluorescence analysis. In kind it is functional, cell-based. Particulars: time 25.0 hrs. In outline: as §5

The subject of test [15] is HeLa. Briefly: Inhibition of CCCP-induced ubiquitin phosphorylation at serine 65 residue in human HeLa cells transfected with YFP-Parkin at 50 uM preincubated for 24 hrs followed by CCCP stimulation and measured after 1 hr hr by Western blot analysis. In kind it is cell-based. Particulars: time 25.0 hrs. In outline:
as §3

Test [16] concerns MEF. As to the kind of experiment: Induction of mitophagy in wild-type PINK1 harboring mouse immortalized MEF cells overexpressing HA-tagged Parkin assessed as increase in mitophagy at 5 uM incubated for 16 hrs by flow cytometry analysis. In kind it is functional, cell-based. In a few lines:
as §6

Test [17] has as its target T1, Serine/threonine-protein kinase Pink1, mitochondrial (Tribolium castaneum). Briefly: Inhibition of recombinant Tribolium castaneum PINK1 using human Parkin as substrate assessed as substrate phosphorylation upto 100 uM.

The structures appear in SMILES notation. Active and inactive are the calls of the source. No cut-off for these calls is given here.

Chain of Serine/threonine-protein kinase PINK1, mitochondrial (Homo sapiens) (Q9BXM7 whole entry): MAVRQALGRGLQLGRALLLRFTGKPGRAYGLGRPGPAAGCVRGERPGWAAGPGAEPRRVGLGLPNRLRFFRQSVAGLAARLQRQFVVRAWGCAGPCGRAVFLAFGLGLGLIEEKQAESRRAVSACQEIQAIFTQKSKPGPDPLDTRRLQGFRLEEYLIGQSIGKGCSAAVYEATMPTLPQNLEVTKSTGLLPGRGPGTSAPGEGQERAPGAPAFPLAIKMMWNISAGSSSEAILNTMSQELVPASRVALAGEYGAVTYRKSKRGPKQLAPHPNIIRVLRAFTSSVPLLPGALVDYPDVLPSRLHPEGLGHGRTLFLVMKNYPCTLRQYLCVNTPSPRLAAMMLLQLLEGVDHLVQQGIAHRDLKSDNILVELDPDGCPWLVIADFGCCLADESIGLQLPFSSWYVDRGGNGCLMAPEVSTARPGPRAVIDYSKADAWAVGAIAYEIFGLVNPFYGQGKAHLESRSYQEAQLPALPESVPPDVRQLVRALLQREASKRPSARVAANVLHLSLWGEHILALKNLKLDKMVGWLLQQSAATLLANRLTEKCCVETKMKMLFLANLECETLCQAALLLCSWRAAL

Regarding `OC[C@H]1O[C@@H](n2cnc3c(NCc4ccco4)ncnc32)[C@H](O)[C@@H]1O`, the inhibition result with HeLa [1], in the test on HeLa [2], in the test with HeLa [5], with HeLa [7] and in the test with HeLa [15] was “Active” throughout. The inhibition entry (with HeLa [3]; in [4]; with HeLa [10]; in [17]) was “inactive” in each case. The outcome (in test [6]; in the test with HeLa [8]; with HeLa [9]; in the test with HeLa [11]; in the test on HeLa [12]; with MEF [13]) was inactive. Further, in the test on HeLa [14], the result was inactive. Moreover, the outcome with MEF [16] was Active.

The record behind these values is ChEMBL document CHEMBL5352504, “PINK1-Dependent Mitophagy Inhibits Elevated Ubiquitin Phosphorylation Caused by Mitochondrial Damage” (J Med Chem, 2023).
